Source: ChEMBL document CHEMBL1949660 (Bioorg Med Chem Lett, 2012)
Calls of active or inactive are those of the source.

What was measured:
Histamine H3 receptor [1] = target: T1, Histamine H3 receptor (Homo sapiens, UniProt Q9Y5N1); test: Displacement of [3H]NAMH from human histamine H3 receptor expressed in CHO cells; format: cell-based
Outline: (§1)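 Radioligand displacement of [³H]NAMH from membranes isolated from CHO cells transfected with cloned human H₃ or rat H₃ receptors.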

Histamine H3 receptor [2] = target: Histamine H3 receptor (Rattus norvegicus, UniProt Q9QYN8); test: Displacement of [3H]NAMH from rat histamine H3 receptor expressed in CHO cells; format: cell-based; outline: as §1
Histamine H3 receptor [3] = target: T1, Histamine H3 receptor; test: Inverse agonist activity at human histamine H3 receptor assessed as inhibition of R-alpha-methylhistamine-induced [35S]GTPgammaS binding; format: functional
[4] = Apparent permeability across human Caco2 cells; format: ADME, cell-based; conditions: Caco-2
[5] = Half life in human liver microsomes; format: ADME, Microsome
[6] = Half life in rat liver microsomes; format: ADME, Microsome
[7] = Half life in dog liver microsomes; format: ADME, Canis lupus familiaris, Microsome
[8] = Half life in monkey liver microsomes; format: ADME, Macaca mulatta, Microsome; conditions: rhesus monkey
Cytochrome P450 1A2 = target: T2, Cytochrome P450 1A2 (Homo sapiens, UniProt P05177); test: Inhibition of CYP1A2; format: ADME
T2 sequence (P05177 whole entry): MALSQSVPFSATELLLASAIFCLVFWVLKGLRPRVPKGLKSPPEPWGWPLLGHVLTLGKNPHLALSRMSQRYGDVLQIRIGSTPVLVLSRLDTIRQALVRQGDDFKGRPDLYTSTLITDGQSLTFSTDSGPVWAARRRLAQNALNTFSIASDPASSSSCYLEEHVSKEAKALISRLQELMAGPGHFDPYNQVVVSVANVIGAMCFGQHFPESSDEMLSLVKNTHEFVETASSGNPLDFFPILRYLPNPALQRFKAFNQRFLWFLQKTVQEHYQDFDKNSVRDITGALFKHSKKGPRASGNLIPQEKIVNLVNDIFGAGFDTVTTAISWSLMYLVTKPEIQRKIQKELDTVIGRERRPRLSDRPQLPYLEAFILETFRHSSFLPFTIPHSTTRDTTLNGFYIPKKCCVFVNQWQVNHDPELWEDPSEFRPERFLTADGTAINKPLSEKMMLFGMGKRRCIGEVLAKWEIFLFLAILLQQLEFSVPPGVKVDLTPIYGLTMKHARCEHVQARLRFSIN

Cytochrome P450 2C9 = Cytochrome P450 2C9 (Homo sapiens, UniProt P11712); test: Inhibition of CYP2C9; format: ADME
Cytochrome P450 2C19 = Cytochrome P450 2C19 (Homo sapiens, UniProt P33261); test: Inhibition of CYP2C19; format: ADME
Cytochrome P450 2D6 = Cytochrome P450 2D6 (Homo sapiens, UniProt P10635); test: Inhibition of CYP2D6; format: ADME
Cytochrome P450 3A4 = Cytochrome P450 3A4 (Homo sapiens, UniProt P08684); test: Inhibition of CYP3A4; format: ADME
[9] = target: Sodium-dependent dopamine transporter (Homo sapiens) (UniProt Q01959); test: Inhibition of DAT at 10 uM
[10] = target: Voltage-gated inwardly rectifying potassium channel KCNH2 (Homo sapiens, UniProt Q12809); test: Inhibition of human Erg by patch clamp assay
[11] = Half life in rat at 1 mg/kg, iv; format: ADME, organism-based; set-up: dose 1 mg/kg, route intravenous; conditions: in vivo
Outline: (§2)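 Rat PK: iv dose with vehicle 3% DMSO, 30% solutol, 67% phosphate buffered saline. Oral 5 mg/kg dose with vehicle 50% Tween 80, 40% propylene carbonate, 10% propylene glycol.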

[12] = Volume of distribution in rat at 1 mg/kg, iv; format: ADME, organism-based; set-up: dose 1 mg/kg, route intravenous; conditions: in vivo; outline: as §2
[13] = Clearance in rat at 1 mg/kg, iv; format: ADME, organism-based; set-up: dose 1 mg/kg, route intravenous; conditions: in vivo; outline: as §2
[14] = Cmax in rat at 5 mg/kg, po; format: ADME, organism-based; set-up: dose 5 mg/kg, route oral; conditions: in vivo
[15] = Oral bioavailability in rat at 5 mg/kg; format: ADME, organism-based; conditions: in vivo; outline: as §2
[16] = Drug uptake in rat brain at 5 mg/kg, po measured after 6 hrs; format: ADME, organism-based; set-up: dose 5 mg/kg, route oral; conditions: read-out: Drug uptake
Outline: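 Rats given 5 mg/kg po in 50% Tween 80, 40% propylene carbonate, 10% propylene glycol. Brain concentration determined 6 h after dosing.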

[17] = Ratio drug uptake in brain to plasma of rat at 10 mg/kg, ip measured after 6 hrs; format: ADME, organism-based; set-up: dose 10 mg/kg, route intraperitoneal; conditions: read-out: BPR
Homo sapiens [18] = species on record: Homo sapiens; test: Selectivity for human histamine H3 receptor over human histamine H1 receptor
Outline: (§3)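 The hH3 side comes from displacement of [³H]NAMH binding in membranes from CHO cells transfected with cloned human H3 receptor. Human H1, H2 and H4 receptors were tested in an outsourced receptor selectivity profiling screen (LeadProfiler/Spectrum). The value is the fold-selectivity of hH3 over each subtype.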

Homo sapiens [19] = species on record: Homo sapiens; test: Selectivity for human histamine H3 receptor over human histamine H2 receptor; outline: as §3
Homo sapiens [20] = species on record: Homo sapiens; test: Selectivity for human histamine H3 receptor over human histamine H4 receptor; outline: as §3
[21] = Plasma protein binding in rat; format: ADME, cell-free; conditions: read-out: PPB
[22] = Plasma protein binding in dog; format: ADME, cell-free, Canis lupus familiaris; conditions: read-out: PPB
[23] = Plasma protein binding in human; format: ADME, cell-free; conditions: read-out: PPB
Rattus norvegicus [24] = test: Inhibition of RAMH-induced dipsogenia in ip dosed rat; format: functional
Rattus norvegicus [25] = test: Effect on sleep-awake cycle in ip dosed EEG/EMG rat model assessed as wake promotion after 4 hrs; format: functional, organism-based
Outline: (§4)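 Rats surgically implanted for chronic EEG and EMG recording. Wake, slow-wave sleep and REM sleep scored by standard criteria. Doses spanned […]–30 mg/kg ip, given during the normal quiet (lights-on) period, with a vehicle group as control. Cumulative wake time taken as AUC over time after dosing. Statistics by ANOVA.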

Rattus norvegicus [26] = test: Effect on sleep-awake cycle in EEG/EMG rat model assessed as wake promotion at 0.1 to 1 mg/kg, ip after 4 hrs relative to control; format: functional; conditions: dose mg/kg 0.1-1; route intraperitoneal; outline: as §4
Rattus norvegicus [27] = test: Effect on sleep-awake cycle in EEG/EMG rat model assessed as wake promotion time at 0.1 mg/kg, ip after 4 hrs (reference value: 80 +/- 5 mins); format: functional; conditions: route intraperitoneal; outline: as §4
Rattus norvegicus [28] = test: Effect on sleep-awake cycle in EEG/EMG rat model assessed as wake promotion time at 0.3 mg/kg, ip after 4 hrs (reference value: 80 +/- 5 mins); format: functional; conditions: route intraperitoneal; outline: as §4
Rattus norvegicus [29] = test: Effect on sleep-awake cycle in EEG/EMG rat model assessed as wake promotion time at 1 mg/kg, ip after 4 hrs (reference value: 80 +/- 5 mins); format: functional; conditions: route intraperitoneal; outline: as §4
Rattus norvegicus [30] = test: Effect on sleep-awake cycle in EEG/EMG rat model assessed as wake promotion at 10 mg/kg, ip after 2 hrs; format: functional; conditions: route intraperitoneal; outline: as §4
Rattus norvegicus [31] = test: Effect on sleep-awake cycle in EEG/EMG rat model assessed as wake promotion time at 10 mg/kg, ip after 4 hrs relative to control; format: functional; conditions: route intraperitoneal; outline: as §4
Rattus norvegicus [32] = test: Effect on sleep-awake cycle in EEG/EMG rat model assessed as wake promotion time at 30 mg/kg, ip after 4 hrs relative to control; format: functional; conditions: route intraperitoneal; outline: as §4
Rattus norvegicus [33] = test: Effect on sleep-awake cycle in EEG/EMG rat model assessed as awake time at 10 mg/kg, ip after 4 hrs relative to control; format: functional; conditions: route intraperitoneal; outline: as §4
Rattus norvegicus [34] = test: Effect on sleep-awake cycle in EEG/EMG rat model assessed as awake time at 30 mg/kg, ip after 4 hrs relative to control; format: functional; conditions: route intraperitoneal; outline: as §4
Rattus norvegicus [35] = test: Effect on sleep-awake cycle in EEG/EMG rat model assessed as maximal cumulative wake surplus time at 30 mg/kg, ip after 7 hrs relative to control; format: functional; conditions: route intraperitoneal; outline: as §4
Rattus norvegicus [36] = test: Effect on sleep-awake cycle in EEG/EMG rat model assessed as wake surplus at 30 mg/kg, ip up to 22 hrs; format: functional, organism-based; set-up: dose 30 mg/kg; outline: as §4
Rattus norvegicus [37] = test: Effect on sleep-awake cycle in EEG/EMG rat model assessed as sleep rebound at 0.1 to 30 mg/kg, ip; format: functional, organism-based; outline: as §4

T1 sequence (Q9Y5N1 whole entry): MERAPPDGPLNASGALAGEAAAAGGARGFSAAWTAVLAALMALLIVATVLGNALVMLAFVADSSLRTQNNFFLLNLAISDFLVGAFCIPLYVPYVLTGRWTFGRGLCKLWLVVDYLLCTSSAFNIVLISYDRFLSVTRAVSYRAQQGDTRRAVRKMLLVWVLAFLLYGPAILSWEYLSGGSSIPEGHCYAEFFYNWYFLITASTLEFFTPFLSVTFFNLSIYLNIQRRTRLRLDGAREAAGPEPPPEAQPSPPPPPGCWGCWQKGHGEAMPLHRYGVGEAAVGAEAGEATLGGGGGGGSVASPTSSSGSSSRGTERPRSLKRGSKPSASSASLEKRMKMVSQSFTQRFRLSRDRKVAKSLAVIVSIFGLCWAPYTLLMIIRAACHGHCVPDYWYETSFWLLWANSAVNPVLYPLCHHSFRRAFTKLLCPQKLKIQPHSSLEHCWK
Chain of Histamine H3 receptor (Rattus norvegicus, UniProt Q9QYN8) (Q9QYN8 whole entry): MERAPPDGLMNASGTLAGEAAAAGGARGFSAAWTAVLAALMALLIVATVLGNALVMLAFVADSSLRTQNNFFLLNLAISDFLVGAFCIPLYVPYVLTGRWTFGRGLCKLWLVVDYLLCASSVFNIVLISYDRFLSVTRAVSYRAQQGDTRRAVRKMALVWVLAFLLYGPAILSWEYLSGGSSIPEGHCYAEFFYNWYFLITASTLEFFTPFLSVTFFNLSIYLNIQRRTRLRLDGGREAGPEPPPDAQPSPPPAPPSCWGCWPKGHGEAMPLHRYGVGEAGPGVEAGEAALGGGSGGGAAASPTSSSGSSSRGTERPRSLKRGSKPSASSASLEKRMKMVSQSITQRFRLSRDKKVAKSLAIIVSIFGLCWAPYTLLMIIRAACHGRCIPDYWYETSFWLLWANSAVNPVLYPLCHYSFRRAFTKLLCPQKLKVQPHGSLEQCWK
Chain of Sodium-dependent dopamine transporter (Homo sapiens) (Q01959 whole entry): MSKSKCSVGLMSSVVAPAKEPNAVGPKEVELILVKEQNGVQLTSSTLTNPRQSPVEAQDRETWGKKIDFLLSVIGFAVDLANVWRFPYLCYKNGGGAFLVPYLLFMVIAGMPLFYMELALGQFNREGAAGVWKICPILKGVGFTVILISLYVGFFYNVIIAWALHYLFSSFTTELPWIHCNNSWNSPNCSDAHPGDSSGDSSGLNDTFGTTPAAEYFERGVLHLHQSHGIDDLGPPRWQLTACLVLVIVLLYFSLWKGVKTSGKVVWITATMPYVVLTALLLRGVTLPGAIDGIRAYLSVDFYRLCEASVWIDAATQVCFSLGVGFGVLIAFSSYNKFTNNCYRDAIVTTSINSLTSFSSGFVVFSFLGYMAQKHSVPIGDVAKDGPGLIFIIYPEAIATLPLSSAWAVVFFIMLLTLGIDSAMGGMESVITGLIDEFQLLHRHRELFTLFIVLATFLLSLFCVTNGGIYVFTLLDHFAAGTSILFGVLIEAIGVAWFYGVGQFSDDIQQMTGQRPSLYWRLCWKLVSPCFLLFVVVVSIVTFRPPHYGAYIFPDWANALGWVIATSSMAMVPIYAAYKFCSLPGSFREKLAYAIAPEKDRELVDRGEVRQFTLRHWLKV
Chain of Cytochrome P450 2C9 (P11712 whole entry): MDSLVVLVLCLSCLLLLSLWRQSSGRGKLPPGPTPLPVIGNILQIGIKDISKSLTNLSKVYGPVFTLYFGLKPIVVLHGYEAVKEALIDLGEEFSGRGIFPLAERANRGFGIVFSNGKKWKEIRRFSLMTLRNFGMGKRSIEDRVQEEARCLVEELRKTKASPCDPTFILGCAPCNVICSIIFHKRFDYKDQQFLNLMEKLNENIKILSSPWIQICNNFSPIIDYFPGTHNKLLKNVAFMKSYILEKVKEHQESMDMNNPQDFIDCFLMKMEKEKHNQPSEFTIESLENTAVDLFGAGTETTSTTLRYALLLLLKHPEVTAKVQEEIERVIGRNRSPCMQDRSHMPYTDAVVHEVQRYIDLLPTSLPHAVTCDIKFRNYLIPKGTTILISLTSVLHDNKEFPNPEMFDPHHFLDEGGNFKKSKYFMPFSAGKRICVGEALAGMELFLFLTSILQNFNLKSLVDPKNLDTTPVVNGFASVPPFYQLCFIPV
Chain of Voltage-gated inwardly rectifying potassium channel KCNH2 (Q12809 whole entry): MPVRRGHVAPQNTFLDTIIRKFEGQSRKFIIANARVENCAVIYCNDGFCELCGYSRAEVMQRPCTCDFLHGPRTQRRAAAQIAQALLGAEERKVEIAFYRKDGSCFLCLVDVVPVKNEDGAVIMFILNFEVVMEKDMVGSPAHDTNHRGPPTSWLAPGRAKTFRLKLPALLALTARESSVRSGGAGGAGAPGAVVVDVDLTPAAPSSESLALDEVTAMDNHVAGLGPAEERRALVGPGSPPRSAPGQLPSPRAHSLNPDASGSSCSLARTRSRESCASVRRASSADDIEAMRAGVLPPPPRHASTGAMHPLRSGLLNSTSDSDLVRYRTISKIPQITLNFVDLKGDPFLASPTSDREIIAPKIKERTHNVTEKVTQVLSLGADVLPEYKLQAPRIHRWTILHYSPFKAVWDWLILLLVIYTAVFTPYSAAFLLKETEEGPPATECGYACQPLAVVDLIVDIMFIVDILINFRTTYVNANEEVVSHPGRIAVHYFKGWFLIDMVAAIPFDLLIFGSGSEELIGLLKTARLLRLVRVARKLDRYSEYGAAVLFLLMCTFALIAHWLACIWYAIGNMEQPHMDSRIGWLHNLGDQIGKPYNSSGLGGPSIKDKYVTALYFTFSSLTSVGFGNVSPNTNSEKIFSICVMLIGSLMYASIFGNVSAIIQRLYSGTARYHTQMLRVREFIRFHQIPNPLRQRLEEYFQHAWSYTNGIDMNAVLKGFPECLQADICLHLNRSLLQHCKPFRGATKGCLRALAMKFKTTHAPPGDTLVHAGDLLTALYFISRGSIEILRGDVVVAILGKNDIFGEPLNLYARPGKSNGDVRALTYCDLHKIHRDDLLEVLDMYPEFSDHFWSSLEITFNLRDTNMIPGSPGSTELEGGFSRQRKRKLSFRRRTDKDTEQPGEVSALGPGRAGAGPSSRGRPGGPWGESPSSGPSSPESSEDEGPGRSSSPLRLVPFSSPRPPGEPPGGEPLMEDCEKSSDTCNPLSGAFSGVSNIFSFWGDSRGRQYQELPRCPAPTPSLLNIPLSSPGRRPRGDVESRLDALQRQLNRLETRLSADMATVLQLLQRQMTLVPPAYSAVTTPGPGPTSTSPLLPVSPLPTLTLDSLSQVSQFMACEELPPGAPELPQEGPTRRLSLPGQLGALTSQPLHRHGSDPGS
Chain of Cytochrome P450 2D6 (P10635 whole entry): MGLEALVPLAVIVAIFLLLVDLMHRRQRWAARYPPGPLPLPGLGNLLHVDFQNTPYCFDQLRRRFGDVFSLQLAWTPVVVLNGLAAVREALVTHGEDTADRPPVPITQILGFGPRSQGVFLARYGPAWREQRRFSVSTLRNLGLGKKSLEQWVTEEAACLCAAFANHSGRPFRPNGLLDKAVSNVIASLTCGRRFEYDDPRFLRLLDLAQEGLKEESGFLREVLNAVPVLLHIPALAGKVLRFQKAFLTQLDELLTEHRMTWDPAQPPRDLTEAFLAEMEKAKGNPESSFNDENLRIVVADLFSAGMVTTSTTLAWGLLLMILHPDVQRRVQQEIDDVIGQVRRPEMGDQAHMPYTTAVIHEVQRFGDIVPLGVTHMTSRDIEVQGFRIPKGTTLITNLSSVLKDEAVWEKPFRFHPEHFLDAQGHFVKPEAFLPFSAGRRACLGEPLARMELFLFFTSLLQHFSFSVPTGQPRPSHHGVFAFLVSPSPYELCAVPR
Chain of Cytochrome P450 3A4 (P08684 whole entry): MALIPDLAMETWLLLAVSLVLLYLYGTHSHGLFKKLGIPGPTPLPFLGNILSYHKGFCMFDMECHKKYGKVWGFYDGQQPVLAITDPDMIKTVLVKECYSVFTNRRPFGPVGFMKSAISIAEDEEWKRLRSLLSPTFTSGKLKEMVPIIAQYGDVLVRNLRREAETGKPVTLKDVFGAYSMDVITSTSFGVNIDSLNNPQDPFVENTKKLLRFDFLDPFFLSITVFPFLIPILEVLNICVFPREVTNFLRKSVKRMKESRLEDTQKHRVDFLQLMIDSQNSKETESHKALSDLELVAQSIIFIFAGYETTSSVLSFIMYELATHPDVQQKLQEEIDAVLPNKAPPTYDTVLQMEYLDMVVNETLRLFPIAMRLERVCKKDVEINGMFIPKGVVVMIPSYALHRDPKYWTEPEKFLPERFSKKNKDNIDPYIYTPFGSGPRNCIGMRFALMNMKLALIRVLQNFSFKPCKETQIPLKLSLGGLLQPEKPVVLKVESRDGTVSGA
Chain of Cytochrome P450 2C19 (P33261 whole entry): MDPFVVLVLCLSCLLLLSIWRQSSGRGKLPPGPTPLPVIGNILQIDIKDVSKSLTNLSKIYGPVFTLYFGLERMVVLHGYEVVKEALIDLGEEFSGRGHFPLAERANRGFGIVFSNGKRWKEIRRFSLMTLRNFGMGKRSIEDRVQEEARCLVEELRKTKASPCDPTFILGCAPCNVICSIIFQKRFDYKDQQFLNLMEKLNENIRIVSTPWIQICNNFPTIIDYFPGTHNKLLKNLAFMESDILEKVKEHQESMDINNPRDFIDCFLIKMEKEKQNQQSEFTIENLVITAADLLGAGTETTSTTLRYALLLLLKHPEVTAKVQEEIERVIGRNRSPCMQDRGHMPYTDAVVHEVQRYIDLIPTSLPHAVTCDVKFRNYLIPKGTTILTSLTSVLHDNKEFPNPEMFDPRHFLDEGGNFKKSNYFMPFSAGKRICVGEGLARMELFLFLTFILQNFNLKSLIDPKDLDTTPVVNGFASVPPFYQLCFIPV

Cn1nc(-c2ccc(OC3CCN(C4CCC4)CC3)cc2)ccc1=O
Ki (Histamine H3 receptor [1]): 2.4 nM | Ki (Histamine H3 receptor [2]): 3.1 nM

C[C@@H]1CC(=O)NN=C1c1ccc(OC2CCN(C3CCC3)CC2)cc1
Ki (Histamine H3 receptor [2]): 9.6 nM

Cn1nc(-c2ccc(OC3CCN(C4CCC4)CC3)nc2)ccc1=O
Ki (Histamine H3 receptor [1]): 1.8 nM | Ki (Histamine H3 receptor [2]): 8.6 nM

CC1(C)CC(c2ccc(OC3CCN(C4CCC4)CC3)cc2)=NNC1=O
Ki (Histamine H3 receptor [1]): 2.7 nM | Ki (Histamine H3 receptor [2]): 4.4 nM | EC50 (Histamine H3 receptor [3]): 0.8 nM | Papp [4]: 27 ×10⁻⁶ cm/s | half-life [5]: > 0.667 h | half-life [6]: > 0.667 h | half-life [7]: > 0.667 h | half-life [8]: > 0.667 h | IC50 (Cytochrome P450 1A2): > 30000 nM | IC50 (Cytochrome P450 2C9): > 30000 nM | IC50 (Cytochrome P450 2C19): > 30000 nM | IC50 (Cytochrome P450 2D6): > 30000 nM | IC50 (Cytochrome P450 3A4): > 30000 nM | inhibition [9]: 8% | IC50 [10]: 21000 nM | half-life [11]: 1.9 h | Vd [12]: 3.1 L/kg | clearance [13]: 18 mL/min/kg | Cmax [14]: 270 ng/mL | bioavailability [15]: 33% | concentration at 6 h [16]: 2100 nM | Kp at 6 h [17]: 4 | Selectivity ratio (Homo sapiens [18]): > 1000 | Selectivity ratio (Homo sapiens [19]): > 1000 | Selectivity ratio (Homo sapiens [20]): > 1000 | fraction unbound [21]: 0.5 | fraction unbound [22]: 0.5 | fraction unbound [23]: 0.5 | ED50 (Rattus norvegicus [24]): 0.14 mg/kg | inhibition (Rattus norvegicus [24]): Dose-dependent effect | Activity (Rattus norvegicus [25]): Dose-dependent effect | Activity (Rattus norvegicus [26]): 45% | Time (Rattus norvegicus [27]): 115 min | Time (Rattus norvegicus [28]): 122 min | Time (Rattus norvegicus [29]): 116 min | Activity (Rattus norvegicus [30]): 90% | Activity (Rattus norvegicus [31]): 152% | Activity (Rattus norvegicus [32]): 193% | Activity (Rattus norvegicus [33]): 84% | Activity (Rattus norvegicus [34]): 98% | Time (Rattus norvegicus [35]): 196 min | Activity (Rattus norvegicus [36]): Active | Activity (Rattus norvegicus [37]): inactive

CC(C)N1CCC(Oc2ccc(-c3ccc(=O)[nH]n3)cn2)CC1
Ki (Histamine H3 receptor [1]): 15 nM | Ki (Histamine H3 receptor [2]): 101 nM

Cc1cc(=O)[nH]nc1-c1ccc(OC2CCN(C3CCC3)CC2)cc1
Ki (Histamine H3 receptor [1]): 4.4 nM | Ki (Histamine H3 receptor [2]): 6.3 nM

Cn1nc(-c2ccc(OC3CCNCC3)cc2)ccc1=O
Ki (Histamine H3 receptor [1]): 695 nM | Ki (Histamine H3 receptor [2]): > 1000 nM

C[C@H]1CC(=O)NN=C1c1ccc(OC2CCN(C3CCC3)CC2)cc1
Ki (Histamine H3 receptor [2]): 13 nM | inhibition [9]: 13% | half-life [11]: 4.4 h | Vd [12]: 7.6 L/kg | clearance [13]: 23 mL/min/kg | Cmax [14]: 253 ng/mL | bioavailability [15]: 56% | Kp at 6 h [17]: 5.3

O=c1ccc(-c2ccc(OC3CCN(C4CCCC4)CC3)nc2)n[nH]1
Ki (Histamine H3 receptor [1]): 26 nM | Ki (Histamine H3 receptor [2]): 51 nM

O=c1ccc(-c2ccc(OC3CCN(C4CCC4)CC3)cc2)nn1-c1ccccn1
Ki (Histamine H3 receptor [1]): 9.8 nM | Ki (Histamine H3 receptor [2]): 15 nM

Cn1nc(-c2ccc(OC3CCN(C4CCCC4)CC3)cc2)ccc1=O
Ki (Histamine H3 receptor [1]): 2.7 nM
